The target in experiment [1] is T1, Epidermal growth factor receptor (Homo sapiens, UniProt P00533). Nature of the experiment: In vitro inhibitory activity against epidermal growth factor receptor.
For experiment [2], the target named is Proto-oncogene tyrosine-protein kinase Src (Homo sapiens, UniProt P12931). Put plainly: Inhibition of tyrosine kinase c-Src. Put shortly:
(§1)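 Enzyme purification and in vitro kinase assay as previously described. Compounds dissolved in DMSO and diluted in buffer to 1% DMSO final in the assay. IC50 values are averages of at least three determinations.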

Experiment [3] addresses Tyrosine-protein kinase ABL (Homo sapiens, UniProt P00519+P42684). Put plainly: Inhibition of tyrosine kinase v-Abl. Format: protein assay. Put shortly:
as §1

For experiment [4], the target named is Protein kinase C alpha type (Homo sapiens, UniProt P17252). Nature of the experiment: Inhibition of Protein kinase C alpha. Summed up: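 Enzymes purified as previously reported. Compounds were dissolved in DMSO and diluted in buffer to a final assay DMSO of 1%. IC50 values are averages of at least three determinations.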
The test system of experiment [5] is NIH3T3. Nature of the experiment: Inhibition of PDGF-induced c-fos mRNA expression in BALB/c 3T3 cells. Format: functional, cell-based. The settings on record: Mus musculus.
A further experiment concerns Balb/MK. Put plainly: Inhibition of proliferation of EGF-dependent BALB/MK cells. Format: functional, cell-based. As to conditions: Mus musculus.
Experiment [6] addresses T1, Epidermal growth factor receptor. Put plainly: Inhibition of EGF-stimulated tyrosine phosphorylation in A431 cells expressing EGF-R.
In experiment [7] the test system is NIH3T3. Put plainly: Inhibition of PDGF-stimulated tyrosine phosphorylation in BALB/c3T3 cells. Format: functional, cell-based. The settings on record: Mus musculus. Put shortly: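 Total cellular tyrosine phosphorylation was stimulated with PDGF in BALB/c 3T3 cells and read by microtiter ELISA. Results are reported as IC50 in µM.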

The structures appear in SMILES notation.

T1 sequence (P00533 whole entry): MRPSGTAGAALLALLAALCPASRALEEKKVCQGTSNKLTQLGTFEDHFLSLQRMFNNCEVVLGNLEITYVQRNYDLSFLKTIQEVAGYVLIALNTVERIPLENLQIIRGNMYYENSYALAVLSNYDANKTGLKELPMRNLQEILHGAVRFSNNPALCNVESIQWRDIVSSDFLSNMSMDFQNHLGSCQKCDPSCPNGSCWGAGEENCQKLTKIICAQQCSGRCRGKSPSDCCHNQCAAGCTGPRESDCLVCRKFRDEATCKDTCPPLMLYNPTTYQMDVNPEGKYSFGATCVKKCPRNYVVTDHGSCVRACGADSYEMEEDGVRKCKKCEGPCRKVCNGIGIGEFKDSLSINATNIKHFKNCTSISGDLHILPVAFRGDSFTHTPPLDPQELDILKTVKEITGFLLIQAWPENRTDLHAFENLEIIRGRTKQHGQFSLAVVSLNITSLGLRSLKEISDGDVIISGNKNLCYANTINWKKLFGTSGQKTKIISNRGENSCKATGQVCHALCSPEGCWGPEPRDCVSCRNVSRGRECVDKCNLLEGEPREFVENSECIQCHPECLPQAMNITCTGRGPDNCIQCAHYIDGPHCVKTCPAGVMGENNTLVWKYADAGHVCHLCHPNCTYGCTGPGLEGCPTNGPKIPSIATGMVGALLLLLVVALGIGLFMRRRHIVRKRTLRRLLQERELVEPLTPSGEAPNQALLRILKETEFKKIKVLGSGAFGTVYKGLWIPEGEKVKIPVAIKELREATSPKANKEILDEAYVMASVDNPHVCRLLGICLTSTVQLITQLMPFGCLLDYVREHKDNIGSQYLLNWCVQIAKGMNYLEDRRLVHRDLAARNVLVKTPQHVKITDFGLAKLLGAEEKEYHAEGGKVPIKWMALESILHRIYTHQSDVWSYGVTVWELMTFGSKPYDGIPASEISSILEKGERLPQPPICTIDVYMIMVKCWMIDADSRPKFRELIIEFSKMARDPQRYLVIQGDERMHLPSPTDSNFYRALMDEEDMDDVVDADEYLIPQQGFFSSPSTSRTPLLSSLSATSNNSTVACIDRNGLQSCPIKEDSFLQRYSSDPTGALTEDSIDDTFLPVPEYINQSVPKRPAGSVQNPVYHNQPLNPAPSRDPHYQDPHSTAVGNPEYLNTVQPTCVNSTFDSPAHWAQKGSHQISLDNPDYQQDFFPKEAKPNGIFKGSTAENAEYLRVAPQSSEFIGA
Chain of Proto-oncogene tyrosine-protein kinase Src (P12931 2-536 limits assumed): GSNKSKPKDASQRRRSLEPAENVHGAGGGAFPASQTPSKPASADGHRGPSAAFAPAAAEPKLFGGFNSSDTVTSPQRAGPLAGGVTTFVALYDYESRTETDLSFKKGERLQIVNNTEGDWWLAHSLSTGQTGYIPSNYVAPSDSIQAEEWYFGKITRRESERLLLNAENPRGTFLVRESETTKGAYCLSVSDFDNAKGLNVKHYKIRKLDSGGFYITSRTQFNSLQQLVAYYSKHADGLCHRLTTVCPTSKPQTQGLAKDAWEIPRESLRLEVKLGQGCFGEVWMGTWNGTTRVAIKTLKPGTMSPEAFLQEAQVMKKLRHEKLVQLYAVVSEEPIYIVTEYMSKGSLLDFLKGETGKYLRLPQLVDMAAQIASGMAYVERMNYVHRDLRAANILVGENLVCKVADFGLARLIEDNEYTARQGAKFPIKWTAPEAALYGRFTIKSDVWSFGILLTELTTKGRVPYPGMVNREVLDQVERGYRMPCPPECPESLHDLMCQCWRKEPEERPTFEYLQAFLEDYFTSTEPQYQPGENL

The compound `Cc1[nH]c2ncnc(Nc3cccc(C(F)(F)F)c3)c2c1C` yielded an IC50 in experiment [1] of 1900 nM.
Regarding `Cc1[nH]c2ncnc(Nc3cccc(Cl)c3)c2c1C`, the IC50 in experiment [2] is over 100 µM; in experiment [3], 40.5 µM; in experiment [4], over 100 µM; in the experiment with NIH3T3 [5] it was over 100 µM.
For the compound `Clc1cccc(Nc2ncnc3[nH]c4ccccc4c23)c1`, the IC50 in experiment [2] is over 100 µM; in experiment [1], 6 nM; with Balb/MK it was 0.47 µM; in experiment [3], 30 µM; in experiment [6] it was 0.12 µM; in experiment [4] it was over 100 µM. Besides, in the experiment on NIH3T3 [5], the IC50 was over 100 µM.
On to `Cc1cccc(Nc2ncnc3[nH]c(C)c(C)c23)c1`, for which the IC50 in experiment [2] is over 100 µM; in the experiment on Balb/MK, 7.2 µM; in experiment [3], 5.3 µM; in experiment [6] it was over 100 µM; in experiment [4] it was over 100 µM.
As to `Cc1cccc(Nc2ncnc3[nH]c4c(c23)CCCC4)c1`, the IC50 in experiment [2] is over 100 µM; in the experiment with Balb/MK it was over 50 µM; in experiment [3], over 100 µM; in experiment [6] it was over 100 µM; in experiment [4], over 100 µM; in the experiment on NIH3T3 [7] it was over 10 µM.
Consider `Clc1cccc(Nc2ncnc3[nH]c(-c4ccccc4)c(-c4ccccc4)c23)c1`, for which the IC50 in experiment [2] is over 100 µM; in the experiment on Balb/MK, over 50 µM; in experiment [3], over 100 µM; in the experiment with NIH3T3 [7] it was over 10 µM.
As to `Cc1ccc(Nc2ncnc3[nH]c(C)c(C)c23)cc1`, half-maximal inhibition in experiment [1] (IC50) required 2100 nM.
Regarding `Cc1[nH]c2ncnc(Nc3cccc(F)c3)c2c1C`, the IC50 in experiment [2] was over 100 µM; in the experiment with Balb/MK, 29.9 µM; in experiment [3] it was 99 µM; in experiment [6] it was over 100 µM; in experiment [4], over 100 µM.
For `Cc1[nH]c2ncnc(Nc3cccc(Cl)c3)c2c1-c1ccccc1`, the IC50 in experiment [2] is over 100 µM; in experiment [1] it was 230 nM; with Balb/MK, 38.3 µM; in experiment [3], over 100 µM; in experiment [6], 6 µM.
As to `CCc1ccc(Nc2ncnc3[nH]c(C)c(C)c23)cc1`, the IC50 in experiment [1] came out at 77500 nM.
In experiment [1], `CCc1ccccc1Nc1ncnc2[nH]c(C)c(C)c12` came in with an IC50 of over 100000 nM.
Take `Cc1c(-c2ccccc2)[nH]c2ncnc(Nc3cccc(Cl)c3)c12`: the IC50 in experiment [2] is over 100 µM; in experiment [1], 10 nM; with Balb/MK, over 50 µM; in experiment [3], over 100 µM; in experiment [6], 6 µM; in experiment [4], over 100 µM. The compound also yielded an IC50 in the experiment on NIH3T3 [7] of over 10 µM.
In the case of `Cc1[nH]c2ncnc(NC3CCCCC3)c2c1C`, in experiment [1], the 50% inhibitory concentration (IC50) came to 6920 nM. In other words, the single-digit micromolar range.
In experiment [1], `Cc1[nH]c2ncnc(NCc3ccccc3)c2c1C` gave an IC50 of 1080 nM.
Same read-out and setting: with `Cc1[nH]c2ncnc(Nc3cccc(C(=O)O)c3)c2c1C` the figure was 16300 nM; with `COc1cccc(Nc2ncnc3[nH]c4c(c23)CCCC4)c1`, 860 nM.
Regarding `c1ccc(Nc2ncnc3[nH]c4c(c23)CCCC4)cc1`, the IC50 in experiment [2] was over 100 µM; in experiment [3], over 100 µM; in experiment [4] it was over 100 µM; in the experiment on NIH3T3 [7], over 10 µM.
For `Oc1cccc(Nc2ncnc3[nH]c4c(c23)CCCC4)c1`, in experiment [1], 420 nM corresponded to half-maximal inhibition (IC50).
With `Brc1cccc(Nc2ncnc3[nH]c4c(c23)CCCC4)c1`, the IC50 was over 100 µM in experiment [2]; 1.4 µM in the experiment with Balb/MK; over 100 µM in experiment [3]; 0.4 µM in experiment [6]; over 100 µM in experiment [4]; over 100 µM in the experiment with NIH3T3 [5]. In the experiment on NIH3T3 [7], this compound gave an IC50 of over 10 µM.
In turn, `Cc1[nH]c2ncnc(Nc3ccc(Cl)cc3)c2c1C` showed an IC50 in experiment [1] of over 50000 nM.
On the same count and under the same terms, with `CCOC(=O)c1cccc(Nc2ncnc3[nH]c(C)c(C)c23)c1` the figure was over 100000 nM; with `CCc1ccc(Nc2ncnc3[nH]c4c(c23)CCCC4)cc1`, over 50000 nM.
In the case of `COc1cccc(Nc2ncnc3[nH]c(C)c(C)c23)c1`, the IC50 in experiment [1] was 1200 nM. In other words, the single-digit micromolar range.
The compound `Cc1nc(Nc2cccc(Cl)c2)c2c(C)c(C)[nH]c2n1` returned an IC50 in experiment [1] of over 100000 nM.
Still for that read-out and setting: with `Cc1[nH]c2ncnc(Nc3ccccc3Cl)c2c1C` the figure was 75100 nM.
The same measure, in the same setting: next, `O=C(O)c1cccc(Nc2ncnc3[nH]c4c(c23)CCCC4)c1`: 25700 nM.
Regarding `Cc1[nH]c2ncnc(Nc3cccc(Br)c3)c2c1C`, the IC50 was over 100 µM in experiment [2]; 1.4 µM with Balb/MK; 2.3 µM in experiment [3]; 1.5 µM in experiment [6]; over 100 µM in experiment [4]; over 100 µM in the experiment on NIH3T3 [5]. The same compound returned an IC50 in the experiment with NIH3T3 [7] of over 10 µM.
With `Cc1[nH]c2ncnc(Nc3cccc(O)c3)c2c1C`, the IC50 in experiment [1] was determined as 1250 nM.
In the case of `Cc1[nH]c2ncnc(Nc3ccccc3)c2c1C`, the figures for the IC50 (in experiment [2]; in experiment [4]; in the experiment with NIH3T3 [7]) were over 100 µM, 75 µM and over 10 µM, respectively.
Turning to `Clc1cccc(Nc2ncnc3[nH]c4c(c23)CCCC4)c1`, the IC50 in experiment [2] was over 100 µM; with Balb/MK, 0.98 µM; in experiment [3] it was over 100 µM; in experiment [4], over 100 µM; in the experiment with NIH3T3 [5] it was over 100 µM; in the experiment with NIH3T3 [7], over 10 µM.
`Cc1[nH]c2ncnc(Nc3cccc(C#N)c3)c2c1C` came in with an IC50 in experiment [1] of 200 nM.
For the compound `Cc1[nH]c2ncnc(Oc3cccc(Cl)c3)c2c1C`, half-maximal inhibition in experiment [1] (IC50) required 2500 nM.
As for `Cc1[nH]c2ncnc(N(C)c3cccc(Cl)c3)c2c1C`, the IC50 in experiment [1] worked out at 500 nM. Against the preceding compound, the IC50 is about 5-fold lower.

These data come from ChEMBL document CHEMBL1129072, “4-(Phenylamino)pyrrolopyrimidines: potent and selective, ATP site directed inhibitors of the EGF-receptor protein tyrosine kinase” (J Med Chem, 1996).
